Only some compounds are listed: those with a hit (about 6.7% of all), similar ones and a draw of the others.
CSC inhib: blocks cancer stem cells; 300,000 compounds, 1.1% hits; cancer stem cell-like cells viability, luminescence; inhibition, % at 7.5 µM; in the data active means inhibition above about 75%; tested in HMLE shEcad cells
GRIN3A LBD mod: NR3A (human) ligand-binding domain modulation; NR3A LBD differential scanning fluorimetry, Tm shift; 0% = protein alone, 100% = glycine-bound protein; Tm shift relative to glycine control, % at 25 µM; 340,000 compounds, 2.5% hits; AID 1259313;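 active means melting temperature shift of at least 10% of the positive control shift, at one fixed dose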
CHOP inhibitor: CHOP inhibition in unfolded protein response; 220,000 compounds, 3.8% hits; inhibition, % at 10 µM; AID 2732; CHO-K1 CHOP-promoter luciferase, tunicamycin-induced, 15-18 h;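 active means compounds that reduced the stress-induced luciferase reporter signal by more than about 70% of percent inhibition, limit read from the data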;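 further: 0% = tunicamycin plus vehicle and 100% = wells without tunicamycin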
T cruzi repl: T. cruzi replication inhibition. inhibition, % (no concentration beside the values). T. cruzi beta-gal in NIH3T3, luminescence, 90 h. 300,000 compounds, 1.4% hits;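 active means mean inhibition across valid replicates above about 55%, limit read from the data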;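 further: signal also drops with host cell toxicity which is not excluded here; 0% = plate median of DMSO wells and 100% = zero luminescence signal; higher percent means less beta-gal luminescence so fewer parasites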
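System – NIH/3T3 host cells with β-galactosidase reporter T. cruzi · Doses – single 50 nL compound addition per well in DMSO · Reagent – 5000 T. cruzi trypomastigotes/well · Medium – Low-serum DMEM with 2% FBS · Timing – ≥90 h infection period, 3 h prior cell attachment · Evaluation – parasite load inhibition, % · Technique – GalScreen luminescence, 60 min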
PREPL inhibitor: inhibitors of human prolyl oligopeptidase-like enzyme PREPL; Q4J6C6; recombinant PREPL, fluorescence polarization activity-based probe; inhibition, % at 5.96 µM; 320,000 compounds, 0.68% hits; AID 2751; in the data active means inhibition above about 43%;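 further: 0% = enzyme with DMSO and 100% = wells lacking enzyme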
Target sequence (Q4J6C6 whole entry, looked up): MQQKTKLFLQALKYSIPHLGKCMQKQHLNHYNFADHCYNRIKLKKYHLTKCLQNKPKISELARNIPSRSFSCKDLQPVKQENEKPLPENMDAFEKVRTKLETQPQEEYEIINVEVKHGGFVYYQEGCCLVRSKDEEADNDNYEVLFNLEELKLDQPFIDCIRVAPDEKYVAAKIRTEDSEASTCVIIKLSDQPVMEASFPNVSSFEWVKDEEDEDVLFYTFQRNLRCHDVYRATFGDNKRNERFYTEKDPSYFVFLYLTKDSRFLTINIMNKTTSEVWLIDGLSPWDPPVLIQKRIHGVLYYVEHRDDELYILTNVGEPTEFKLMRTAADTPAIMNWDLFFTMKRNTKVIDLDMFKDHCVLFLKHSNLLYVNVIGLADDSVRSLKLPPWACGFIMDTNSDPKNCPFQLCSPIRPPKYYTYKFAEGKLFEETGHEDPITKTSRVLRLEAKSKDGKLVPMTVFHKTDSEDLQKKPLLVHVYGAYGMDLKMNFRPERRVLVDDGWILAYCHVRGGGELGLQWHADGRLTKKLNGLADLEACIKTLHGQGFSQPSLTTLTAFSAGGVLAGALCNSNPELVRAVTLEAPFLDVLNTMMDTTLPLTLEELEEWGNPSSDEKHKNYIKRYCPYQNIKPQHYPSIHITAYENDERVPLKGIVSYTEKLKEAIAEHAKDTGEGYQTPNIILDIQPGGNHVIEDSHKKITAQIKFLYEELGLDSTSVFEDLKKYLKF
Beta cell apopt: beta cell apoptosis inhibition. protection from apoptosis, % (test concentration not listed). 300,000 compounds, 0.8% hits. INS-1E cytokine-induced death, ATP luminescence, 48 h; percent of positive-control rescue, neutral wells zero;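 active means Every replicate reaches about 75%, or at least half do and their mean reaches it too, limit read from the data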;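 further: 0% = cytokine-treated negative control wells and 100% = positive control rescue; higher means more ATP so stronger rescue from cytokine killing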
* marks the source's active call; other numbers are inactive results.

For COc1ccc(CCNC(=O)COC(=O)c2cccs2)cc1OC the results were CSC inhib 5.4, GRIN3A LBD mod 11.9*, T cruzi repl -4.7, PREPL inhibitor 9.4 and Beta cell apopt 2.1.
`Cc1ccc2nc(NC(=O)CNS(=O)(=O)c3ccc(Br)s3)sc2c1` gave CSC inhib -1.9, GRIN3A LBD mod -1.4, CHOP inhibitor 3.3, T cruzi repl -4.2, PREPL inhibitor -5.4 and Beta cell apopt -7.8.
`Cc1ccc(-n2c(SCC(=O)c3c(N)n(C)c(=O)n(C)c3=O)nc3sc4c(c3c2=O)CCCC4)c(C)c1` gave CSC inhib 4.8, GRIN3A LBD mod 3.3, CHOP inhibitor 73.2*, T cruzi repl 68.0*, PREPL inhibitor 5.1 and Beta cell apopt 102.2*.
Screening CCCCCCCCCCCCCCCC[N+](C)(C)Cc1ccc(F)cc1 returned GRIN3A LBD mod 6.4.
`O=C(Nc1nnc(-c2ccc(F)cc2)s1)c1ccco1` gave CSC inhib -3.3, GRIN3A LBD mod 0.6, T cruzi repl -6.6, PREPL inhibitor -0.8 and Beta cell apopt -6.1.
COc1ccc(NC(=O)N(C)C[C@H]2Oc3c(NC(=O)Nc4ccc(C(F)(F)F)cc4)cccc3C(=O)N([C@H](C)CO)C[C@@H]2C)cc1 was read as GRIN3A LBD mod 15.8*, PREPL inhibitor 31.6 and Beta cell apopt 0.2.
For COC(=O)c1c(NC(=O)c2c(-c3ccccc3Cl)noc2C)sc2c1CCC2 the results were CSC inhib -6.8, GRIN3A LBD mod -2.5, CHOP inhibitor 81.4*, T cruzi repl 13.2, PREPL inhibitor -10.3 and Beta cell apopt -3.1.
CN(C)CCCSc1nc(-c2ccccc2)nc2c1CCC2 was read as CSC inhib 17.1, GRIN3A LBD mod 0.7, CHOP inhibitor 8.7, T cruzi repl 71.3*, PREPL inhibitor 3.6 and Beta cell apopt -4.9.
Screening Oc1ccc(Cl)cc1-c1cc(-c2ccco2)[nH]n1 returned CSC inhib 17.8, GRIN3A LBD mod 11.1*, CHOP inhibitor 44.5, T cruzi repl -8.7, PREPL inhibitor -7.1 and Beta cell apopt -8.0.
`CCc1ccc(NC(=O)CSC2=C(C#N)C(c3ccco3)C3=C(CCCC3=O)N2)cc1` (configuration not stated) gave CSC inhib 37.0, GRIN3A LBD mod -8.9, CHOP inhibitor 26.3, T cruzi repl 18.9, PREPL inhibitor 12.6 and Beta cell apopt -8.0.
Cc1ccc(Nc2nc(-c3c(C)nc4ccccn34)cs2)cc1 was read as GRIN3A LBD mod 0.6, CHOP inhibitor 85.3*, T cruzi repl 39.0 and PREPL inhibitor 33.1.
For S=c1[nH]nc(-c2cc(-c3ccccc3)n[nH]2)n1/N=C/C(Br)=C/c1ccccc1 the results were CSC inhib 83.0*, GRIN3A LBD mod 16.9*, CHOP inhibitor -14.4, T cruzi repl 12.0, PREPL inhibitor 6.7 and Beta cell apopt inconclusive.
Screening Cc1ccc(S(=O)(=O)N(C)CC(=O)OCC(=O)NC(c2ccccc2)c2ccccc2)cc1 returned CSC inhib -11.9, GRIN3A LBD mod 24.0*, CHOP inhibitor -18.1, T cruzi repl -9.2, PREPL inhibitor 11.1 and Beta cell apopt -14.8.
`CCOc1cc(CNCCO)cc(Br)c1OCc1ccccc1Cl` gave CSC inhib -17.7, GRIN3A LBD mod -2.8, CHOP inhibitor 85.4*, T cruzi repl 31.9, PREPL inhibitor -40.0 and Beta cell apopt 38.4.
`CCCC(=NCc1ccccc1)C1=C(O)C(C(=O)OC)C(C)(C)CC1=O` (configuration not stated) gave CSC inhib -4.3, GRIN3A LBD mod 1.3, CHOP inhibitor 20.8, T cruzi repl -0.4, PREPL inhibitor 23.5 and Beta cell apopt -1.2.
Screening O=C(Cc1ccccc1)N/N=C/c1cc(Br)cc(Br)c1O returned CSC inhib 29.0, GRIN3A LBD mod 11.5*, T cruzi repl 25.8, PREPL inhibitor 3.7 and Beta cell apopt 72.6.
Screening O=C(NC1CC1)c1cc(=S)[nH]c2ccccc12 returned CSC inhib 6.3, GRIN3A LBD mod 2.1, PREPL inhibitor 12.5 and Beta cell apopt -4.6.
`CCN(CC)S(=O)(=O)c1cccc(-c2n[nH]c(=S)n2/N=C/c2ccc(Br)cc2)c1` gave CSC inhib 7.3, GRIN3A LBD mod 22.2*, CHOP inhibitor 89.8*, T cruzi repl 15.0 and PREPL inhibitor 12.7.
O=C(CNc1ccccc1)N/N=C/c1ccc([N+](=O)[O-])cc1 was read as CSC inhib -0.6, GRIN3A LBD mod -3.0, CHOP inhibitor 0.9, T cruzi repl -11.4, PREPL inhibitor 30.7 and Beta cell apopt -2.7.
Screening CCC1=C(c2ccc(OC)cc2)CCC(C(=O)O)C1C (configuration not stated) returned GRIN3A LBD mod -0.8.
Screening Nc1nonc1-n1nnc(C(=O)N/N=C/c2ccc(OCc3ccccc3)cc2)c1CNc1ccccc1 returned CSC inhib 12.8, GRIN3A LBD mod 31.2*, T cruzi repl -24.2, PREPL inhibitor -5.6 and Beta cell apopt 5.0.
C=C(CC1([C@@H](NP(=O)(c2ccccc2)c2ccccc2)[C@H]2C[C@@H]2CCCC)CC1)c1ccccc1 was read as CSC inhib 123.3*, GRIN3A LBD mod 1.3, CHOP inhibitor 30.0, T cruzi repl -12.1, PREPL inhibitor -16.8 and Beta cell apopt 38.1.
For c1ccc(-c2ccc3ccccc3n2)cc1 the results were CSC inhib 13.3, GRIN3A LBD mod 31.9*, T cruzi repl 6.0, PREPL inhibitor -6.6 and Beta cell apopt 2.5.
`CCc1ccc(NC(=O)Cn2c3[n+](c4c(F)c(F)ccc42)CCCCC3)cc1` gave CSC inhib -1.4, GRIN3A LBD mod -4.2, CHOP inhibitor -11.1, T cruzi repl -10.3, PREPL inhibitor 30.6 and Beta cell apopt 0.3.
For CCN(CC)c1ccc(NC(=O)c2cccnc2)c(C)c1 the results were CSC inhib 7.2, GRIN3A LBD mod -0.7, CHOP inhibitor -5.6, T cruzi repl -14.9, PREPL inhibitor 5.6 and Beta cell apopt -6.6.
`O=C(Nc1cc2c(cc1Cl)OCCO2)c1ccco1` gave CSC inhib -6.9, GRIN3A LBD mod -1.3, CHOP inhibitor -25.3, T cruzi repl 2.4, PREPL inhibitor -1.5 and Beta cell apopt -1.1.
CCn1c2ccccc2c2cc(NC(=O)Cc3ccc(S(=O)(=O)N4CCOCC4)s3)ccc21 was read as CSC inhib 58.2, GRIN3A LBD mod -21.9, CHOP inhibitor 3.7, T cruzi repl 69.1*, PREPL inhibitor 6.7 and Beta cell apopt 7.6.
Screening COc1ccccc1NC(=O)c1ccccc1NC(=O)c1cccs1 returned CSC inhib -6.3, GRIN3A LBD mod 3.9, T cruzi repl 8.5, PREPL inhibitor -6.5 and Beta cell apopt 16.9.
For CCOc1ccc(C(=O)N[C@H](C(=O)Nc2cccc(S(=O)(=O)N3CCCCC3)c2)C(C)C)cc1 the results were CSC inhib 6.9, GRIN3A LBD mod -4.9, CHOP inhibitor 84.5*, T cruzi repl 8.5, PREPL inhibitor 2.8 and Beta cell apopt 3.2.

Screening results (PubChem)
